# Columns and labels:
# Rattus norvegicus [1] = experiment: […] in Wistar rat assessed as Metabolite M1 at 50 mg/kg, po; format: ADME, organism-based; parameters: dose 50 mg/kg, route oral; conditions: in vivo
# Rattus norvegicus [2] = experiment: Apparent elimination half life in Wistar rat assessed as Metabolite M1 at 50 mg/kg, po; format: ADME, organism-based; parameters: dose 50 mg/kg, route oral; conditions: in vivo
# Rattus norvegicus [3] = experiment: Clearance in Wistar rat assessed as Metabolite M1 at 50 mg/kg, po; format: ADME, organism-based; parameters: dose 50 mg/kg, route oral; conditions: in vivo
# Rattus norvegicus [4] = experiment: AUC (0 to infinity) in Wistar rat assessed as Metabolite M1 at 50 mg/kg, po; format: ADME, organism-based, Plasma; parameters: dose 50 mg/kg, route oral, time infinity; conditions: in vivo
# Rattus norvegicus [5] = experiment: Tmax in Wistar rat assessed as Metabolite M1 at 50 mg/kg, po; format: ADME, organism-based; parameters: dose 50 mg/kg, route oral; conditions: in vivo
# Rattus norvegicus [6] = experiment: AUC (0 to t) in Wistar rat assessed as Metabolite M1 at 50 mg/kg, po; format: ADME, organism-based, Plasma; parameters: dose 50 mg/kg, route oral; conditions: in vivo
# Rattus norvegicus [7] = experiment: Cmax in Wistar rat assessed as Metabolite M1 at 50 mg/kg, po; format: ADME, organism-based; parameters: dose 50 mg/kg, route oral; conditions: in vivo
# Plasma [8] = experiment: Stability in rat plasma assessed as metabolite M1 at 180 ng/ml after 10 days at -80 degC; format: ADME, cell-free; conditions: 240 h
# In short: (§1)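 M1 spiked into drug-free rat plasma at QC low and high levels, six replicates per level; extracted with ethyl acetate, UPLC-MS/MS. Conditions: bench top room temperature, frozen storage, three freeze–thaw cycles (frozen ≥12 h each), processed samples in autosampler. Stable if accuracy and precision within 15%; reported as % nominal and RSD.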
# Plasma [9] = experiment: Stability in rat plasma assessed as Metabolite M1at 20 ng/ml after 10 days at -80 degC; format: ADME, cell-free; conditions: 240 h; in short: as §1
# Plasma [10] = experiment: Stability in rat plasma assessed as metabolite M1 at 180 ng/ml after 24 hrs by autosampler analysis; format: ADME, cell-free; in short: as §1
# Plasma [11] = experiment: Stability in rat plasma assessed as Metabolite M1at 20 ng/ml after 24 hrs by autosampler analysis; format: ADME, cell-free; in short: as §1
# Plasma [12] = experiment: Stability in rat plasma assessed as metabolite M1 at 180 ng/ml during three freeze-thaw cycles; format: ADME, cell-free; in short: as §1
# Plasma [13] = experiment: Stability in rat plasma assessed as metabolite M1 at 180 ng/ml after 30 days at -20 degC; format: ADME, cell-free; conditions: 720 h; in short: as §1
# Plasma [14] = experiment: Stability in rat plasma assessed as Metabolite M1at 20 ng/ml during three freeze-thaw cycles; format: ADME, cell-free; in short: as §1
# Plasma [15] = experiment: Stability in rat plasma assessed as metabolite M1 at 180 ng/ml after 2 hrs at room temperature; format: ADME, cell-free; in short: as §1
# Plasma [16] = experiment: Stability in rat plasma assessed as Metabolite M1at 20 ng/ml after 30 days at -20 degC; format: ADME, cell-free; conditions: 720 h; in short: as §1
# Plasma [17] = experiment: Stability in rat plasma assessed as Metabolite M1at 20 ng/ml after 2 hrs at room temperature; format: ADME, cell-free; in short: as §1
# Liver microsomes [18] = experiment: Metabolic stability in human liver microsomes assessed as compound remaining after 50 mins by UPLC-MS/MS analysis; format: ADME, Microsome
# Liver microsomes [19] = experiment: Metabolic stability in human liver microsomes assessed as compound remaining after 40 mins by UPLC-MS/MS analysis; format: ADME, Microsome
# Liver microsomes [20] = experiment: Metabolic stability in human liver microsomes assessed as compound remaining after 30 mins by UPLC-MS/MS analysis; format: ADME, Microsome; conditions: 0.5 h
# Liver microsomes [21] = experiment: Metabolic stability in human liver microsomes assessed as compound remaining after 20 mins by UPLC-MS/MS analysis; format: ADME, Microsome
# Liver microsomes [22] = experiment: Metabolic stability in human liver microsomes assessed as compound remaining after 10 mins by UPLC-MS/MS analysis; format: ADME, Microsome
# Liver microsomes [23] = experiment: Metabolic stability in human liver microsomes assessed as retention time by UPLC-MS/MS analysis; format: ADME, Microsome
# In short: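 UPLC on BEH column (1.7 µm) at 30 °C, isocratic acetonitrile/10 mM ammonium acetate pH 5.0 (15:85), 0.3 ml/min, 5 µL injection, PDA 209 nm with Q-TOF ESI positive mode.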
# Liver microsomes [24] = experiment: Drug metabolism in human liver microsomes assessed as Metabolite M1 formation after 50 mins by UPLC-MS/MS analysis; format: ADME, Microsome
# In short: (§2)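 Pooled human liver microsomes (30 donors), 0.5 mg protein/ml, in 50 mM Tris-HCl pH 7.4 with 5 mM MgCl2 and 50 mM piracetam (final 500 µL), triplicate tubes, 37 °C with shaking. After 10-min preincubation, reaction started with 2 mM NADPH. Stopped with cold ethyl acetate at the stated time, then centrifuged, reconstituted in mobile phase and analysed by UPLC-MS/MS.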
# Liver microsomes [25] = experiment: Drug metabolism in human liver microsomes assessed as Metabolite M1 formation after 40 mins by UPLC-MS/MS analysis; format: ADME, Microsome; in short: as §2
# Liver microsomes [26] = experiment: Drug metabolism in human liver microsomes assessed as Metabolite M1 formation after 30 mins by UPLC-MS/MS analysis; format: ADME, Microsome; conditions: 0.5 h; in short: as §2
# Liver microsomes [27] = experiment: Drug metabolism in human liver microsomes assessed as Metabolite M1 formation after 20 mins by UPLC-MS/MS analysis; format: ADME, Microsome; in short: as §2
# Liver microsomes [28] = experiment: Drug metabolism in human liver microsomes assessed as Metabolite M1 formation after 10 mins by UPLC-MS/MS analysis; format: ADME, Microsome; in short: as §2
compound,measurement,setting,value
NC(=O)CN1CCCC1=O [PIRACETAM],MRT,Rattus norvegicus [1],5.542 h
same,betat1/2(app),Rattus norvegicus [2],3.652 h
same,CL,Rattus norvegicus [3],887.3 mL/min/kg
same,AUC,Rattus norvegicus [4],939.178 µg·h/mL
same,Tmax,Rattus norvegicus [5],1 h
same,AUCt,Rattus norvegicus [6],928.445 µg·h/mL
same,Cmax,Rattus norvegicus [7],155.39 ng/mL
same,Drug metabolism,Plasma [8],179.13 ng/mL
same,Drug metabolism,Plasma [9],18.853 ng/mL
same,Drug metabolism,Plasma [10],178.753 ng/mL
same,Drug metabolism,Plasma [11],19.043 ng/mL
same,Drug metabolism,Plasma [12],178.42 ng/mL
same,Drug metabolism,Plasma [13],179.123 ng/mL
same,Drug metabolism,Plasma [14],18.88 ng/mL
same,Drug metabolism,Plasma [15],178.883 ng/mL
same,Drug metabolism,Plasma [16],18.787 ng/mL
same,Drug metabolism,Plasma [17],19.347 ng/mL
same,Stability,Liver microsomes [18],36.22 µM
same,Stability,Liver microsomes [19],40.56 µM
same,Stability,Liver microsomes [20],43.78 µM
same,Stability,Liver microsomes [21],45.66 µM
same,Stability,Liver microsomes [22],47.56 µM
same,Retention_time,Liver microsomes [23],2.726 min
O=C(O)CN1CCCC1=O,Drug metabolism,Liver microsomes [24],13.89 µM
same,Drug metabolism,Liver microsomes [25],9.23 µM
same,Drug metabolism,Liver microsomes [26],6.45 µM
same,Drug metabolism,Liver microsomes [27],4.79 µM
same,Drug metabolism,Liver microsomes [28],2.42 µM
same,Retention_time,Liver microsomes [23],2.042 min

# — ChEMBL document CHEMBL2401693, “Chromatographic separation of piracetam and its metabolite in a mixture of microsomal preparations, followed by an MS/MS analysis” (Eur J Med Chem, 2013)
